Consider 21 compounds from ChEMBL document CHEMBL1137203, “Anti-AIDS agents. 60. Substituted 3'R,4'R-di-O-(-)-camphanoyl-2',2'-dimethyldihydropyrano[2,3-f]chromone (DCP) analogues as potent anti-HIV agents” (J Med Chem, 2004).

In data set [1] the test system is Human immunodeficiency virus 1. Kind of data set: Effective concentration against HIV IIIB replication in H9 lymphocytes.
The test system of data set [2] is Human immunodeficiency virus 3. Kind of data set: Inhibitory concentration against HIV IIIB replication in H9 lymphocytes. The data set is classed as functional, organism-based, human immunodeficiency virus type IIIB. Conditions: Human immunodeficiency virus 1.
Data set [3] in a line: Effective concentration against HIV-I RTMDR1 in MT-4 cells. It counts as functional, cell-based, human immunodeficiency virus type i. Conditions: mt4. In outline: (§1)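 MT4 cells (6 × 10⁵ cells/mL) were infected with diluted HIV-1 RTMDR1/MT2 stock (RT mutations L74V, M41L, V106A, T215Y) at MOI 0.001 TCID₅₀/cell. Compounds were added at various concentrations in RPMI 1640 with 10% FBS, then incubated at 37 °C in humidified CO₂. Medium containing compound was replenished on day 2. p24 in day-4 supernatants was measured by ELISA.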

The nature of data set [4]: Therapeutic index was determined. Particulars: for selectivity ratio: read-out: TI.
The nature of data set [5]: Inhibitory concentration against HIV-I RTMDR1 in MT-4 cells. The data set is classed as functional, cell-based, Human immunodeficiency virus 1. Particulars: mt4.
Data set [6] in a line: Effective concentration against HIV-I RTMDR1 in MT-4 cells; NS=No suppression at 10 ug/ml. The data set is classed as functional, cell-based, human immunodeficiency virus type i. Conditions: mt4. In outline:
as §1

“And” between values parts separate entries of the source, which are not always exact repeats. Equal entries are not always repeated.

For orientation: EC50 means the midpoint of the concentration-response curve. A word on the IC50: it is the concentration that inhibits the measured activity by half. Take `Cc1cc(=O)c2ccc3c(c2o1)[C@@H](OC(=O)C12CCC(C)(C(=O)O1)C2(C)C)[C@@H](OC(=O)C(C)C)C(C)(C)O3` (some centres not stated): the EC50 in data set [1] was found to be 0.88 µM; in data set [3], 0.3 µM. In addition, the IC50 came out at 40.7 µM in data set [2] and 17.1 µM in data set [5]. In data set [4], this compound came in with a TI of 56.3. Besides, the selectivity ratio in data set [4] stood at 46.
As to `CCOCc1cc(=O)c2ccc3c(c2o1)[C@@H](OC(=O)C12CCC(C)(C(=O)O1)C2(C)C)[C@@H](OC(=O)C(C)C)C(C)(C)O3` (some centres not stated), the EC50 in data set [1] was determined as 0.62 µM; in data set [3], 1.09 µM. The IC50 in data set [2] is greater than 43.9 µM; in data set [5], greater than 17.5 µM.
In the same order, the values of `CC(=O)O[C@@H]1[C@H](OC(=O)C23CCC(C)(C(=O)O2)C3(C)C)c2c(ccc3c(=O)cc(-c4ccccc4)oc23)OC1(C)C` (some centres not stated) are 2.24 µM, 4.46 µM, greater than 44.6 µM and 6.25 µM.
On the same counts, the results for `Cc1cc(=O)oc2c3c(ccc12)OC(C)(C)[C@H](OC(=O)C12CCC(C)(C(=O)O1)C2(C)C)[C@@H]3OC(=O)C12CCC(C)(C(=O)O1)C2(C)C` (some centres not stated) are 0.0059 µM, 9.43 µM, greater than 39.3 µM and greater than 15.7 µM.
For the compound `CCc1cc(=O)c2ccc3c(c2o1)[C@@H](OC(=O)C12CCC(C)(C(=O)O1)C2(C)C)[C@@H](OC(=O)C(C)C)C(C)(C)O3` (some centres not stated), the EC50 in data set [1] was 0.25 µM; in data set [3], 0.28 µM. Also, the IC50 is greater than 46.3 µM in data set [2] and greater than 18.5 µM in data set [5]. The TI in data set [4] was 182 and > 66.7.
As to `CC(=O)O[C@@H]1[C@H](OC(=O)C23CCC(C)(C(=O)O2)C3(C)C)c2c(ccc3c(=O)cc(C)oc23)OC1(C)C` (some centres not stated), the results for the EC50 in data set [1] and in data set [3] were 2.29 µM and 2.2 µM, respectively. For the same compound, the IC50 in data set [2] was greater than 50 µM; in data set [5], greater than 40.2 µM. The compound also had a TI in data set [4] of 18.2. The selectivity ratio in data set [4] came to 21.9.
For the compound `CCc1cc(=O)c2ccc3c(c2o1)[C@@H](OC(=O)C12CCC(C)(C(=O)O1)C2(C)C)[C@@H](OC(=O)C12CCC(C)(C(=O)O1)C2(C)C)C(C)(C)O3` (some centres not stated), the EC50 in data set [1] came to 0.00032 µM; in data set [3] it was 0.06 µM. Moreover, the figures for the IC50 in data set [2] and in data set [5] were 37.2 µM and 43.1 µM, respectively.
Turning to `Cc1cc(=O)c2ccc3c(c2o1)[C@@H](OC(=O)C12CCC(C)(C(=O)O1)C2(C)C)[C@@H](OC(=O)CC(C)C)C(C)(C)O3` (some centres not stated), the EC50 was 0.0057 µM in data set [1] and 0.59 µM in data set [3]. Moreover, the IC50 in data set [2] was greater than 32.2 µM; in data set [5], 13 µM.
Regarding `CC1(C)Oc2ccc3c(=O)cc(-c4ccccc4)oc3c2[C@@H](OC(=O)C23CCC(C)(C(=O)O2)C3(C)C)[C@H]1OC(=O)C12CCC(C)(C(=O)O1)C2(C)C` (some centres not stated), the EC50 in data set [1] came out at 0.12 µM; in data set [3], 0.17 µM. Also, the IC50 in data set [2] was greater than 35.8 µM; in data set [5] it was 12.2 µM. For the same compound, in data set [4], the TI was determined as 71. Moreover, in data set [4], the selectivity ratio is greater than 277.
`Cc1coc2c3c(ccc2c1=O)OC(C)(C)[C@H](OC(=O)C12CCC(C)(C(=O)O1)C2(C)C)[C@@H]3OC(=O)C12CCC(C)(C(=O)O1)C2(C)C` (some centres not stated): the 50% effective concentration (EC50) in data set [1] is 0.00099 µM; in data set [3] it was 1.28 µM. Further, the IC50 turned out to be 14.7 µM in data set [2] and 3.14 µM in data set [5].
Regarding `Cc1oc2c3c(ccc2c(=O)c1C)OC(C)(C)[C@H](OC(=O)C12CCC(C)(C(=O)O1)C2(C)C)[C@@H]3OC(=O)C12CCC(C)(C(=O)O1)C2(C)C` (some centres not stated), the results for the EC50 in data set [1] and in data set [3] were 0.007 µM and 0.31 µM, respectively. Moreover, the IC50 in data set [2] worked out at 11.3 µM; in data set [5], 4.72 µM.
On the same counts, the results for `CCCc1cc(=O)c2ccc3c(c2o1)[C@@H](OC(=O)C12CCC(C)(C(=O)O1)C2(C)C)[C@@H](OC(=O)C12CCC(C)(C(=O)O1)C2(C)C)C(C)(C)O3` (some centres not stated) are 0.02 µM, 0.14 µM, greater than 37.6 µM and 37.6 µM.
On the same counts, the results for `CC1(C)Oc2ccc3ccc(=O)oc3c2[C@@H](OC(=O)C23CCC(C)(C(=O)O2)C3(C)C)[C@H]1OC(=O)C12CCC(C)(C(=O)O1)C2(C)C` (some centres not stated) are 0.04 µM, 12.1 µM, greater than 16.1 µM and greater than 16.1 µM.
In the same order, the values of `Cc1cn([C@H]2C[C@H](N=[N+]=[N-])[C@@H](CO)O2)c(=O)[nH]c1=O` [ZIDOVUDINE] are 0.04 µM, 0.1 µM, 1870 µM and greater than 37.5 µM.
In the case of `CCOCc1cc(=O)c2ccc3c(c2o1)[C@@H](OC(=O)C12CCC(C)(C(=O)O1)C2(C)C)[C@@H](OC(=O)C12CCC(C)(C(=O)O1)C2(C)C)C(C)(C)O3` (some centres not stated), the results for the half-maximal effective concentration (EC50) in data set [1] and in data set [3] were 0.1 µM and 0.37 µM, respectively. Moreover, the results for the IC50 in data set [2] and in data set [5] were 15.1 µM and greater than 12.5 µM, respectively. For the same compound, the TI in data set [4] came out at 151. In addition, the selectivity ratio in data set [4] is greater than 34.
Take `CCc1cc(=O)c2cc(C(C)(C)C)c3c(c2o1)[C@@H](OC(=O)C12CCC(C)(C(=O)O1)C2(C)C)[C@@H](OC(=O)C12CCC(C)(C(=O)O1)C2(C)C)C(C)(C)O3` (some centres not stated): the EC50 in data set [1] was found to be 1.62 µM; in data set [3], 7.36 µM. The IC50 is 35.4 µM in data set [2] and greater than 14.2 µM in data set [5].
Regarding `CC(C)C(=O)O[C@@H]1[C@H](OC(=O)C23CCC(C)(C(=O)O2)C3(C)C)c2c(ccc3c(=O)cc(-c4ccccc4)oc23)OC1(C)C` (some centres not stated), the EC50 in data set [1] is 1.68 µM; in data set [6] it was “No suppression”. For the same compound, in data set [2], the IC50 is greater than 42.5 µM. The selectivity ratio in data set [4] worked out at 25.3.
In the case of `Cc1cc(=O)c2ccc3c(c2o1)[C@@H](OC(=O)C12CCC(C)(C(=O)O1)C2(C)C)[C@@H](OC(=O)C12CCC(C)(C(=O)O1)C2(C)C)C(C)(C)O3` (some centres not stated), the values for the EC50 in data set [1] and in data set [3] were 0.0031 µM and 0.19 µM, respectively. Moreover, the results for the IC50 in data set [2] and in data set [5] were 27.3 µM and 11.8 µM, respectively. Also, in data set [4], the TI is listed as 8600. Also, the selectivity ratio in data set [4] came to 62.5.
As for `CC(C)c1cc(=O)c2ccc3c(c2o1)[C@@H](OC(=O)C12CCC(C)(C(=O)O1)C2(C)C)[C@@H](OC(=O)C12CCC(C)(C(=O)O1)C2(C)C)C(C)(C)O3` (some centres not stated), the EC50 is 0.07 µM in data set [1] and 0.14 µM in data set [3]. Moreover, the IC50 was 33.4 µM in data set [2] and greater than 15 µM in data set [5]. This compound also showed a TI in data set [4] of 483. Moreover, the selectivity ratio in data set [4] is greater than 111.
For the compound `CC1(C)Oc2ccc3c(=O)ccoc3c2[C@@H](OC(=O)C23CCC(C)(C(=O)O2)C3(C)C)[C@H]1OC(=O)C12CCC(C)(C(=O)O1)C2(C)C` (some centres not stated), the results for the EC50 in data set [1] and in data set [6] were 0.0013 µM and “No suppression”, respectively. The same compound gave an IC50 in data set [2] of 14.2 µM. The selectivity ratio in data set [4] turned out to be 11100.
Regarding `CC1(C)Oc2ccc3c(=O)c(-c4ccccc4)coc3c2[C@@H](OC(=O)C23CCC(C)(C(=O)O2)C3(C)C)[C@H]1OC(=O)C12CCC(C)(C(=O)O1)C2(C)C` (some centres not stated), the EC50 is 1.54 µM in data set [1] and “No suppression” in data set [6]. In data set [2], this compound yielded an IC50 greater than 35.8 µM. In addition, in data set [4], the selectivity ratio came to 23.3.
